Experimental findings from ChEMBL document CHEMBL1140589, “Dipeptidyl-alpha,beta-epoxyesters as potent irreversible inhibitors of the cysteine proteases cruzain and rhodesain” (Bioorg Med Chem Lett, 2007) are described below.

pIC50: −log10 of the molar value.

Test [1] deals with Cruzipain (Trypanosoma cruzi, UniProt P25779). Nature of the test: (§1) Inhibition of cruzain. The method, boiled down: (§2)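 Recombinant enzyme at 4 nM with Z-Phe-Arg-AMC substrate in buffer A (100 mM Na acetate pH 5.5, 5 mM DTT, 0.001% Triton X-100). Enzyme and inhibitor were preincubated 5 min at 25 °C, then substrate was added. Inhibitor serial dilutions were made in DMSO, 10–10,000 nM. IC50 was read directly from a semi-log plot of rate versus inhibitor concentration.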

Test [2] deals with Cruzipain (Trypanosoma cruzi) (UniProt P25779). The experiment in a line: Ratio of kinact to ki for cruzain. More on the design: unit not given here. The method, boiled down: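 Continuous assay: enzyme was added by the instrument to inhibitor dilutions with Z-Phe-Arg-AMC in pH 5.5 acetate/DTT buffer while fluorescence was recorded. Progress curves were followed 5 min at 25 °C over a 10-fold dilution range of inhibitor. kobs came from pseudo-first-order fits. For hyperbolic kobs dependence, kinact and Ki were fitted by nonlinear regression to a two-step irreversible mechanism with substrate correction.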

Test [3] shares this target. Described as §1. Further details: concentration or dose not given beside the values. The note with it: concentration not given here. The method, boiled down: as §2
The target in test [4] is Rhodesain (Trypanosoma brucei rhodesiense) (UniProt Q95PM0). The experiment in a line: (§3) Inhibition of rhodesain. More on the design: concentration or dose not given beside the values. The note with it: concentration not given here. The method, boiled down: as §2
Test [5] concerns the target Rhodesain (Trypanosoma brucei rhodesiense, UniProt Q95PM0). Described as §3. Summed up: as §2
Test [6] is described as follows: (§4) Inhibition of Trypanosoma brucei brucei cathepsin B. Summed up:
(§5)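 Recombinant T. brucei cathepsin B at 40 nM with Z-Phe-Arg-AMC in buffer A (100 mM Na acetate pH 5.5, 5 mM DTT, 0.001% Triton X-100). Enzyme was preincubated 5 min at 25 °C with inhibitor (500–10,000 nM, DMSO serial dilutions) before substrate addition. Cleavage was followed by fluorescence at ex 355/em 460 nm, 25 °C. IC50 was taken from a semi-log rate versus concentration plot.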

Test [7] relates to Trypanosoma brucei brucei. The description is as §4. The note with it: concentration not given here. Summed up:
as §5

The test system of test [8] is Trypanosoma brucei brucei. Nature of the test: Antimicrobial activity against Trypanosoma brucei brucei. The class given is functional. More on the design: concentration or dose not given beside the values.

Cruzipain, sequence (P25779 whole entry): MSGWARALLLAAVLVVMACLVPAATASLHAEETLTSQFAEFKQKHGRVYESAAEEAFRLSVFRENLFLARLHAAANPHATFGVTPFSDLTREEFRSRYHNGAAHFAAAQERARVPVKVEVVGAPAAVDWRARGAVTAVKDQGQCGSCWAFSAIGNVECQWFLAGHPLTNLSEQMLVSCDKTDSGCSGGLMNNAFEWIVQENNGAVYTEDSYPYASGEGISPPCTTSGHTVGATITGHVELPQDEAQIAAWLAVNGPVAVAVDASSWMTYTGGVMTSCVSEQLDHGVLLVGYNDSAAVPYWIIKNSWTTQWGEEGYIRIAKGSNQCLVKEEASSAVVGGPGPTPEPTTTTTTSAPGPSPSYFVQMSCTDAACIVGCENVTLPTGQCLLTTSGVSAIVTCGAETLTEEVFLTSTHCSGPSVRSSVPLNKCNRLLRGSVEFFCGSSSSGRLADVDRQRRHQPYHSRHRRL
Rhodesain (Trypanosoma brucei rhodesiense), sequence (Q95PM0 1-450): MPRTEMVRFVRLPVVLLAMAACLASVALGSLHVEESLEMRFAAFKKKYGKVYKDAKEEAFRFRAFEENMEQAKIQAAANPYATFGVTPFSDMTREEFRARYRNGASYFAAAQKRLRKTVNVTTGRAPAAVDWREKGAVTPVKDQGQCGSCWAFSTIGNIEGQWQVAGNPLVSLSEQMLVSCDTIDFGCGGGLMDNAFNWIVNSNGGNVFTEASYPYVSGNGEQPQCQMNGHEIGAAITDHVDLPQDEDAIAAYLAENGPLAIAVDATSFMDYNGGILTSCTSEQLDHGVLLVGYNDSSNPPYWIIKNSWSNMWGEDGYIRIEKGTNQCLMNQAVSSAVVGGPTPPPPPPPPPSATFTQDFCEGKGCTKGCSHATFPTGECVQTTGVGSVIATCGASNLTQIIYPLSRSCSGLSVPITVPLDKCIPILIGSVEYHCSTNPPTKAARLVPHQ
Cruzipain (Trypanosoma cruzi), sequence (P25779 123-467 limits assumed): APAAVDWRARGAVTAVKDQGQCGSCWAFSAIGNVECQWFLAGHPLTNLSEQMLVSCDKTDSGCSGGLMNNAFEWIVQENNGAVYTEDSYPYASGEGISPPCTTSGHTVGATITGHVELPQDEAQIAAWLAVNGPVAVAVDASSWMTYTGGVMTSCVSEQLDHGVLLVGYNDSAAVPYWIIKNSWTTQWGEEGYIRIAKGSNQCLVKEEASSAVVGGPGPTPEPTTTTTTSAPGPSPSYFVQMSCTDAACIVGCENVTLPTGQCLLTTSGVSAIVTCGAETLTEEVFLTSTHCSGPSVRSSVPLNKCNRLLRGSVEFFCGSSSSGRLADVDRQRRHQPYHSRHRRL
Rhodesain, sequence (Q95PM0 whole entry): as the sequence (Q95PM0 1-450) above

Compound `O=C(N[C@@H](Cc1ccccc1)C(=O)N[C@@H](CCc1ccccc1)C(=O)[C@@H]1CO1)OCc1ccccc1` gave a pIC50 in test [1] of 8.00. Besides, the Ratio in test [2] came to 330000.
With `CCOC(=O)[C@@H]1O[C@@H]1C(=O)[C@H](CCc1ccccc1)NC(=O)[C@H](Cc1ccccc1)NC(=O)OCc1ccccc1`, the pIC50 in test [1] is 7.30; in test [5], 7.52; in test [6], 6.40. Besides, the inhibition in test [3] was 55%; in test [4], 80%; in test [7], 47%. For the same compound, the Ratio in test [2] stood at 25200. The Inhibition in test [8] is -2%.
On to `CC(C)CCNC(=O)[C@H](CC(C)C)NC(=O)[C@H]1OC1C(=O)O` (single isomer, unassigned), for which the Ratio in test [2] was found to be 70600.
In the case of `O=C(N[C@@H](Cc1ccccc1)C(=O)N[C@@H](CCc1ccccc1)C(=O)[C@H]1CO1)OCc1ccccc1`, the pIC50 in test [1] is below 6.00. Also, in test [2], the Ratio is 128000.
For the compound `CCOC(=O)[C@H]1O[C@H]1[C@H](O)[C@H](CCc1ccccc1)NC(=O)[C@H](Cc1ccccc1)NC(=O)OCc1ccccc1`, the inhibition was 5% in test [3], -4% in test [4] and 6% in test [7]. In test [8], the Inhibition was -37%.
With `CCOC(=O)[C@H]1O[C@H]1C(=O)[C@H](CCc1ccccc1)NC(=O)[C@H](Cc1ccccc1)NC(=O)OCc1ccccc1`, the results for the negative-log IC50 (pIC50) in test [1], in test [5] and in test [6] were 7.70, 8.46 and below 6.00, respectively. The figures for the inhibition in test [3], in test [4] and in test [7] were 93%, 98% and 51%, respectively. Moreover, the Ratio in test [2] was 82900. The Inhibition in test [8] turned out to be 42%.
Consider `CN1CCN(C(=O)N[C@@H](Cc2ccccc2)C(=O)N[C@H](/C=C/S(=O)(=O)c2ccccc2)CCc2ccccc2)CC1` [K-777], for which the inhibition amounted to 100% in test [3] and 72% in test [4]. This compound also showed a pIC50 in test [6] of 5.70. Moreover, in test [8], the Inhibition was found to be 99%.
As to `CCOC(=O)[C@@H]1O[C@H]1[C@@H](O)[C@H](CCc1ccccc1)NC(=O)[C@H](Cc1ccccc1)NC(=O)OCc1ccccc1`, the inhibition worked out at 1% in test [3], 3% in test [4] and 3% in test [7]. The Inhibition in test [8] came out at 17%.

Broadly, the pIC50 is the IC50 on a negative log10 scale, so that one unit is a factor of ten. What is called inhibition is the relative decrease from the control value, in per cent. What is called Inhibition is the change of the read-out against control, counted positive when it falls.
